Test results as given in ChEMBL document CHEMBL3992505, “Optimization of substituted imidazobenzodiazepines as novel asthma treatments” (Eur J Med Chem, 2017).
Active and inactive are the calls of the source. No cut-off for these calls is given here.

Legend:
[1] = system: Liver; test: Metabolic stability in human liver microsomes assessed as compound remaining at 10 uM after 1 hr by LC-MS/MS analysis; assay type: ADME, microsome
Method in brief: (§1)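 Compound stability was measured in human or mouse liver microsomes as percent remaining after 1 h. Data came from two independent experiments, each run in triplicate.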

[2] = system: Liver; test: Metabolic stability in mouse liver microsomes assessed as compound remaining at 10 uM after 1 hr by LC-MS/MS analysis; assay type: ADME, microsome; method in brief: as §1
[3] = Half life in human liver microsomes at 10 uM by LC-MS/MS analysis; assay type: ADME, microsome
[4] = system: Liver; test: Half life in mouse liver microsomes at 10 uM by LC-MS/MS analysis; assay type: ADME, microsome; conditions: microsomes, 10 µM
[5] = Cytotoxicity in HEK293 cells after 48 hrs by Cell-titer Glo reagent based assay; conditions: human, read-out: LD50
Method in brief: (§2)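 Cells (HEK293, HepG2 or BEAS2B) exposed to compounds at a range of concentrations for 48 h; viability read by Cell-Titer Glo luminescence. Normalized to DMSO (negative) and 3-dibutylamino-1-(4-hexyl-phenyl)-propan-1-one at 150 μM final in DMSO (positive).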

[6] = Cytotoxicity in human HepG2 cells after 48 hrs by Cell-titer Glo reagent based assay; conditions: read-out: LD50; method in brief: as §2
[7] = Cytotoxicity in human BEAS2B cells after 48 hrs by Cell-titer Glo reagent based assay; design: species or system BEAS-2B; conditions: read-out: LD50; method in brief: as §2
[8] = system: Mus musculus; test: Neurotoxicity in Swiss Webster mouse assessed as induction of senorimotor impairment at 40 mg/kg, ip administered 10 mins prior to testing and measured for 3 mins at 10 to 60 mins after drug administration by rotarod method; assay type: toxicity, organism-based; conditions: in vivo
Method in brief: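 Swiss Webster mice, pre-trained at 15 rpm until they held on for 3 min at three consecutive sessions, were given a single i.p. dose of 40 mg/kg in 10% DMSO/40% propylene glycol/50% PBS. Rotarod at 15 rpm for 3 min at 10, 30 and 60 min after dosing. Falls before 3 min scored as fail, with time of fall recorded. N = 10, mean ± SEM. Vehicle and diazepam 5 mg/kg i.p. controls. Mice rested 2–3 days between doses.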

[9] = organism: Cavia porcellus; test: Inhibition of substance P-induced smooth muscle contractile force in guinea pig tracheal rings at 16 uM after 1 hr; assay type: functional
[10] = system: Mus musculus; test: Antiasthamatic effect in BALB/c mouse model of ovalbumin-induced asthma assessed as inhibition of airway hyperresponsiveness at 40 mg/kg, ip administered 40 mins as single dose prior to measurement; assay type: functional, organism-based
[11] = system: Mus musculus; test: Antiasthamatic effect in BALB/c mouse model of ovalbumin-induced asthma assessed as inhibition of airway hyperresponsiveness at 40 mg/kg, ip bid for 5 days; assay type: functional, organism-based
[12] = Cmax in mouse blood at 5 mg/kg, ip by LC/MS/MS analysis; assay type: ADME, organism-based; design: dose 5 mg/kg, route intraperitoneal
[13] = system: Blood; test: Half life in mouse blood at 5 mg/kg, ip by LC/MS/MS analysis; assay type: ADME, organism-based; conditions: in vivo
[14] = AUC (0 to t) in mouse blood at 5 mg/kg, ip by LC/MS/MS analysis; assay type: ADME, organism-based
[15] = Tmax in mouse brain at 5 mg/kg, ip by LC/MS/MS analysis; assay type: ADME, organism-based
[16] = system: Brain; test: Cmax in mouse brain at 5 mg/kg, ip by LC/MS/MS analysis; assay type: ADME, organism-based; design: dose 5 mg/kg, route intraperitoneal; conditions: in vivo
[17] = Half life in mouse brain at 5 mg/kg, ip by LC/MS/MS analysis; assay type: ADME, organism-based
[18] = system: Brain; test: AUC (0 to t) in mouse brain at 5 mg/kg, ip by LC/MS/MS analysis; assay type: ADME, organism-based; conditions: in vivo
[19] = Tmax in mouse lung at 5 mg/kg, ip by LC/MS/MS analysis; assay type: ADME, organism-based
[20] = Cmax in mouse lung at 5 mg/kg, ip by LC/MS/MS analysis; assay type: ADME, organism-based; design: dose 5 mg/kg, route intraperitoneal
[21] = Half life in mouse lung at 5 mg/kg, ip by LC/MS/MS analysis; assay type: ADME, organism-based
[22] = system: Lung; test: AUC (0 to t) in mouse lung at 5 mg/kg, ip by LC/MS/MS analysis; assay type: ADME, organism-based; conditions: in vivo
[23] = Elimination rate constant in mouse blood at 5 mg/kg, ip by LC/MS/MS analysis; assay type: ADME, organism-based
[24] = Elimination rate constant in mouse brain at 5 mg/kg, ip by LC/MS/MS analysis; assay type: ADME, organism-based
[25] = Elimination rate constant in mouse lung at 5 mg/kg, ip by LC/MS/MS analysis; assay type: ADME, organism-based
[26] = system: Blood; test: Drug metabolism in mouse blood assessed as (S)-7-Methoxy-N-methyl-9-oxo-11,12,13,13a-tetrahydro-9H-benzo[e]imidazo[5,1-c]pyrrolo[1,2-a][1,4]diazepine-1-carboxamide formation at 5 mg/kg, ip after 3 mins by LC/MS/MS analysis; assay type: ADME, organism-based; conditions: in vivo, 0.05 h
[27] = system: Blood; test: Drug metabolism in mouse blood assessed as (S)-7-Methoxy-9-oxo-11,12,13,13a-tetrahydro-9H-benzo[e]imidazo[5,1-c]pyrrolo[1,2-a][1,4]di-azepine-1-carboxylic acid formation at 5 mg/kg, ip by LC/MS/MS analysis; assay type: ADME, organism-based; conditions: in vivo
[28] = system: Blood; test: Tmax in mouse blood assessed as (S)-7-Methoxy-N-methyl-9-oxo-11,12,13,13a-tetrahydro-9H-benzo[e]imidazo[5,1-c]pyrrolo[1,2-a][1,4]diazepine-1-carboxamide at 5 mg/kg, ip by LC/MS/MS analysis; assay type: ADME, organism-based; conditions: in vivo
[29] = system: Blood; test: Cmax in mouse blood assessed as (S)-7-Methoxy-N-methyl-9-oxo-11,12,13,13a-tetrahydro-9H-benzo[e]imidazo[5,1-c]pyrrolo[1,2-a][1,4]diazepine-1-carboxamide at 5 mg/kg, ip by LC/MS/MS analysis; assay type: ADME, organism-based; design: dose 5 mg/kg, route intraperitoneal; conditions: in vivo
[30] = system: Blood; test: Elimination rate constant in mouse blood assessed as (S)-7-Methoxy-N-methyl-9-oxo-11,12,13,13a-tetrahydro-9H-benzo[e]imidazo[5,1-c]pyrrolo[1,2-a][1,4]diazepine-1-carboxamide at 5 mg/kg, ip by LC/MS/MS analysis; assay type: ADME, organism-based; conditions: in vivo
[31] = system: Blood; test: AUC (0 to t) in mouse blood assessed as (S)-7-Methoxy-N-methyl-9-oxo-11,12,13,13a-tetrahydro-9H-benzo[e]imidazo[5,1-c]pyrrolo[1,2-a][1,4]diazepine-1-carboxamide at 5 mg/kg, ip by LC/MS/MS analysis; assay type: ADME, organism-based; conditions: in vivo

For COc1ccc2c(c1)C(=O)N1CCC[C@H]1c1c(C(=O)N(C)C)ncn1-2, the Stability [1] was 92.4%, the Stability [2] was 82.5% and the half-life at 10 µM [3] was 705 min. For the same compound, the t1/2 [4] was 63.3 min, the CC50 at 48 h [5] was over 400 µM and the CC50 at 48 h [6] was over 400 µM. For the same compound, the CC50 at 48 h [7] was over 400 µM, the Activity [8] was “Non-Toxic” and the inhibition [9] was “Active”. The Activity [10] was “inactive”, the Activity [11] was “Active” and the Cmax [12] was 691 ng/mL. It also gave a t1/2 [13] of 8.8 min, an AUC(0-t) [14] of 103 ng·h/mL and a Tmax [15] of 10 min. For the same compound, the Cmax [16] was 123 ng/g, the half-life [17] was 10.3 min and the AUCt [18] was 2701 ng·min/g. It also gave a Tmax [19] of 3 min, a Cmax [20] of 30 ng/g and a half-life [21] of 11.7 min. For the same compound, the AUCt [22] was 764 ng·min/g, the k el [23] was 0.0013 s⁻¹ and the k el [24] was 0.00112 s⁻¹. The k el [25] was 0.000983 s⁻¹, the Drug metabolism [26] was “Metabolite_Detected” and the Drug metabolism [27] was “Metabolite_Notdetected”. For the same compound, the Tmax [28] was 40 min, the Cmax [29] was 1176 ng/g and the Kel [30] was 0.028 min⁻¹. It also gave an AUCt [31] of 64675 ng·min/mL.
